Source: ChEMBL document CHEMBL1147096, “Activities of DL-alpha-difluoromethylarginine and polyamine analogues against Cryptosporidium parvum infection in a T-cell receptor alpha-deficient mouse model” (2007)
Calls of active or inactive are those of the source. No cut-off for these calls is given here.

How the values were obtained:
Cryptosporidium parvum [1] = experiment: Anticryptosporidial activity against Cryptosporidium parvum infected TCR alpha deficient-mouse assessed as prevention of oocyst shedding at 20 mg/kg/day after 7 days; format: functional
Outline: (§1)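 Seven-day-old TCR-α-deficient mice were gavaged with 2 × 10^4 oocysts, and infection was confirmed in feces one week later. Treatment ran for 7 days: 20 or 134 mg/kg once daily, or 16 mg/kg twice daily. Controls received PBS. Seven days after treatment, fecal smears were stained with carbol fuchsin and scored for oocysts (×400). Ileal and cecal H&E sections were scored 0–2. Shedding was compared by Fisher's exact test.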

Cryptosporidium parvum [2] = experiment: Effect on infection of HCT8 cells by Cryptosporidium parvum […] isolated from mouse treated with 134 mg/kg/day for 7 days assessed as viability of […]; format: functional, organism-based
Outline: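 Oocysts were recovered from TCR-α-deficient mice that had been infected, then treated with 134 mg/kg once daily for 7 days. Viability was judged by whether the oocysts could establish infection in an HCT-8 cell monolayer in vitro.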

Mus musculus [3] = experiment: Ratio of intestinal epithelial ODC activity to SSAT activity in Swiss-Webster mouse at 0.2 mg, ip after 48 hrs; format: functional
Outline: (§2)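 The ratio was calculated from ODC (14CO2 release from [14C]ornithine) and SSAT (acetylation of spermine by [14C]acetyl-CoA) specific activities. Both were measured in intestinal homogenates from Swiss-Webster mice dosed once daily with CGC-11157 p.o. or i.p. and sampled at 48, 72 or 96 h.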

Mus musculus [4] = experiment: Ratio of intestinal epithelial ODC activity to SSAT activity in Swiss-Webster mouse at 0.2 mg, ip after 72 hrs; format: functional; outline: as §2
Cryptosporidium parvum [5] = experiment: Prevention of Cryptosporidium parvum infection in TCR alpha deficient-mouse pretreated with 20 mg/kgday, po for 2 days prior to oocyst infection and continued for 5 days; format: functional; settings: dose 20 mg/kg
Outline: (§3)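 Suckling TCR-α-deficient mice (6–8 per group) were treated once daily for 2 days, challenged with 2 × 10^4 oocysts, and treated for 5 more days at the same dose (20 or 50 mg/kg). Controls received PBS. Fecal oocyst shedding was checked 10 days after treatment by carbol fuchsin smear. Ileal and cecal H&E sections were scored 0–2 and analyzed by Fisher's exact test and ANOVA.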

Mus musculus [6] = experiment: Ratio of intestinal epithelial ODC activity to SSAT activity in Swiss-Webster mouse at 2 mg, po after 72 hrs; format: functional; outline: as §2
Mus musculus [7] = experiment: Ratio of intestinal epithelial ODC activity to SSAT activity in Swiss-Webster mouse at 2 mg, po after 96 hrs; format: functional; outline: as §2
Mus musculus [8] = experiment: Activity of intestinal epithelial SSAT in Swiss-Webster mouse at […], ip after 72 hrs; format: functional
Outline: (§4)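 Intestinal homogenates came from Swiss-Webster mice given CGC-11157 once daily (20 mg/kg p.o. or 2 mg/kg i.p.) and killed at 48, 72 or 96 h. SSAT was measured as [1-14C]acetyl-CoA incorporation into monoacetylspermine in Bicine (pH 8.0), with 16.5 μM labeled plus 1 mM acetyl-CoA, 2 mM spermine and 100 μg protein, 60 min at 37°C. Products were bound on cellulose phosphate discs and counted. Results are in nmol/min/mg protein ± SD.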

Mus musculus [9] = experiment: Activity of intestinal epithelial ODC in Swiss-Webster mouse at […], ip after 96 hrs; format: functional
Outline: (§5)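 Swiss-Webster mice were dosed with CGC-11157 once daily at 20 mg/kg p.o. by feeding needle or 2 mg/kg i.p. They were killed at 48, 72 or 96 h. Intestines were washed in PBS (pH 6.7) and homogenized on ice in 40 mM Tris-HCl (pH 6.7). ODC was measured as 14CO2 trapped from L-[14C]ornithine in 0.2 M acetate (pH 6.5), 60 μM pyridoxal phosphate, 3 mg/ml BSA and 125 μg protein, 30 min at 37°C. Results are in nmol/min/mg protein ± SD.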

Mus musculus [10] = experiment: Activity of intestinal epithelial SSAT in Swiss-Webster mouse at 0.2 mg, ip after 48 hrs; format: functional; outline: as §4
Cryptosporidium parvum [11] = experiment: Anticryptosporidial activity against Cryptosporidium parvum infected TCR alpha deficient-mouse assessed as prevention of oocyst shedding at 16 mg/kg twice a day after 7 days; format: functional; outline: as §1
Mus musculus [12] = experiment: Ratio of intestinal epithelial ODC activity to SSAT activity in Swiss-Webster mouse at 0.2 mg, ip after 96 hrs; format: functional; outline: as §2
Mus musculus [13] = experiment: Activity of intestinal epithelial SSAT in Swiss-Webster mouse at […], ip after 96 hrs; format: functional; outline: as §4
Mus musculus [14] = experiment: Activity of intestinal epithelial ODC in Swiss-Webster mouse at 0.2 mg, ip after 48 hrs; format: functional; outline: as §5
Mus musculus [15] = experiment: Activity of intestinal epithelial ODC in Swiss-Webster mouse at 0.2 mg, ip after 72 hrs; format: functional; outline: as §5
Mus musculus [16] = experiment: Ratio of intestinal epithelial ODC activity to SSAT activity in Swiss-Webster mouse at 2 mg, po after 48 hrs; format: functional; outline: as §2
Cryptosporidium parvum [17] = experiment: Prevention of Cryptosporidium parvum infection in TCR alpha deficient-mouse pretreated with 50 mg/kg/day, po for 2 days prior to oocyst infection and continued for 5 days; format: functional, organism-based; outline: as §3
Cryptosporidium parvum [18] = experiment: Anticryptosporidial activity against Cryptosporidium parvum infected TCR alpha deficient-mouse assessed as prevention of oocyst shedding at 134 mg/kg/day after 7 days; format: functional; outline: as §1

With `NCCCC(N)(C(=O)O)C(F)F` (racemic) [EFLORNITHINE] the Activity (Cryptosporidium parvum [1]) was 33%.

For `CCNCCCCNCCCCNCCCCNCCCCNC/C=C/CNCCCCNCCCCNCCCCNCCCCNCC`, the Activity (Cryptosporidium parvum [2]) was “inactive”.

With `CCNCCCCNCCCCNCCCCNC/C=C\CNCCCCNCCCCNCCCCNCC` the Activity (Cryptosporidium parvum [1]) was 50%, the Ratio (Mus musculus [3]) was 0.97 and the Ratio (Mus musculus [4]) was 1. For the same compound, the Activity (Cryptosporidium parvum [5]) was 50%, the Ratio (Mus musculus [6]) was 1.55 and the Ratio (Mus musculus [7]) was 2.9. It also gave an Activity (Mus musculus [8]) of 0.034 nmol/mg/min, an Activity (Mus musculus [9]) of 0.16 nmol/mg/min and an Activity (Mus musculus [10]) of 0.081 nmol/mg/min. For the same compound, the Activity (Cryptosporidium parvum [11]) was 50%, the Ratio (Mus musculus [12]) was 4 and the Activity (Mus musculus [13]) was 0.04 nmol/mg/min. It also gave an Activity (Mus musculus [14]) of 0.079 nmol/mg/min, an Activity (Mus musculus [15]) of 0.034 nmol/mg/min and a Ratio (Mus musculus [16]) of 0.99.

With `CCNCCCNC/C=C\CNCCCNCC` the Activity (Cryptosporidium parvum [17]) was “Active” and the Activity (Cryptosporidium parvum [18]) was “Toxic”.
